15 compounds from ChEMBL document CHEMBL3244305, “Analogues of 8-azainosine” (J Med Chem, 1977) can be followed below.

Activity calls are given as the source filed them. The rule behind the calls is not given here.

As usually defined, the ILS is how much longer treated animals lived than controls.

A short description of data set [1]: Cytotoxicity against human Hep2 cells assessed as growth inhibition. The data set is classed as functional. Particulars: HEp-2, read-out: ED50 (the source's name). A digest of the protocol: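 Human epidermoid carcinoma No. 2 (H.Ep. No. 2) cells grown in culture with compound. ED50 is the concentration that holds growth of treated cells to 50% of untreated controls.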

The test system of data set [2] is HEp-2. The data set is described as follows: Resistance ratio of ED50 for adenine phosphoribosyltransferase/adenosine kinase deficient 2-fluoro adenine/2-fluoro adenosine-resistant human Hep2 cells to ED50 for wild type human Hep2 cells. Format: functional.
Data set [3] deals with HEp-2. The data set is described as follows: Resistance ratio of ED50 for adenosine kinase deficient 6-(methylthio)purine ribonucleoside-resistant human Hep2 cells to ED50 for wild type human Hep2 cells. The data set is classed as functional. The method, boiled down:
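ED50 is measured as growth inhibition to 50% of untreated controls in an H.Ep. No. 2 subline resistant to 6-(methylthio)purine ribonucleoside that lacks adenosine kinase. It is divided by the ED50 in the sensitive (wild) H.Ep. No. 2 line.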

The test system of data set [4] is HEp-2. In words: Resistance ratio of ED50 for hypoxanthine-guanine phosphoribosyl transferase/adenosine kinase deficient 6-mercaptopurine/6-(methylthio)purine ribonucleoside-resistant human Hep2 cells to ED50 for wild type human Hep2 cells. Format: functional.
For data set [5], the system named is L1210. In words: Antitumor activity against mouse L1210 cells allografted in ip dosed BD2F1 mouse assessed as increase in life span administered 1 to 9 days measured on day 10 to 12 relative to control. The data set is classed as functional.
Data set [6] is described as follows: Drug degradation in buffer assessed as formation of 3,6-Dihydro-3-beta-D-ribofuranosyl-7H-1,2,3-triazolo[4,5-d]-pyrimidine-7-thione at pH 7.3 after 6 days by HPLC analysis. Format: physicochemical. Particulars: pH 7.3, 144 h. The method, boiled down: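 Conversion in pH 7.3 buffer, under conditions meant to mirror the cytotoxicity assay, followed by high-pressure liquid chromatography.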

The test system of data set [7] is L1210. The data set is described as follows: Antitumor activity against mouse L1210 cells allografted in BD2F1 mouse assessed as increase in life span at 90 mg/kg, ip administered 1 to 9 days measured on day 10 to 12 relative to control. The data set is classed as functional. To be noted: route intraperitoneal.
The subject of data set [8] is L1210. In words: Antitumor activity against mouse L1210 cells allografted in BD2F1 mouse assessed as increase in life span at 60 mg/kg, ip administered 1 to 9 days measured on day 10 to 12 relative to control. The data set is classed as functional. Particulars: route intraperitoneal.
The test system of data set [9] is L1210. The data set is described as follows: Antitumor activity against mouse L1210 cells allografted in BD2F1 mouse assessed as increase in life span at 40 mg/kg, ip administered 1 to 9 days measured on day 10 to 12 relative to control. The data set is classed as functional. To be noted: route intraperitoneal.
For data set [10], the system named is HEp-2. In words: Cytotoxicity against human Hep2 cells assessed as growth inhibition at 50 uM. Format: functional, cell-based.

For `CCSc1ncnc2c1nnn2[C@@H]1O[C@H](CO)[C@@H](O)[C@H]1O`, in data set [1], the EC50 was 0.1 µM. The “Ratio ED50” value with HEp-2 [2] came to 300.
Regarding `Nc1ncnc2nn([C@@H]3O[C@H](CO)[C@@H](O)[C@H]3O)nc12`, the EC50 in [1] is greater than 70 µM.
Regarding `CSc1ncnc2[nH]nnc12`, the EC50 in data set [1] was greater than 300 µM.
Regarding `Nc1ncnc2c1nnn2[C@@H]1O[C@H](CO)[C@@H](O)[C@H]1O`, in data set [1], the EC50 was 0.8 µM. Also, the figures for the “Ratio ED50” value in the data set on HEp-2 [3], in the data set on HEp-2 [2] and in the data set with HEp-2 [4] were 2, 2 and 60, respectively. In the data set with L1210 [5], the ILS is 39%.
Regarding `CCCCNc1ncnc2c1nnn2[C@@H]1O[C@H](CO)[C@@H](O)[C@H]1O`, in data set [1], the EC50 came to 0.3 µM.
For `OC[C@H]1O[C@@H](Nc2ncnc3snnc23)[C@H](O)[C@@H]1O`, the Stability entry in [6] is recorded as “Stable”. In addition, in [1], the EC50 stood at 0.1 µM. The ILS at 90 mg/kg in the data set with L1210 [7] amounted to 36%. Further, in the data set with L1210 [8], the ILS at 60 mg/kg amounted to 28%. In addition, the ILS at 40 mg/kg with L1210 [9] was determined as 25%.
Turning to `CSc1ncnc2nn([C@@H]3O[C@H](CO)[C@@H](O)[C@H]3O)nc12`, the EC50 in [1] came to 6 µM.
In the case of `CCOc1ncnc2c1nnn2[C@@H]1O[C@H](CO)[C@@H](O)[C@H]1O`, the EC50 in data set [1] was found to be 0.1 µM. The “Ratio ED50” value with HEp-2 [3] is recorded as 20.
Turning to `CC(C)=CCNc1ncnc2c1nnn2[C@@H]1O[C@H](CO)[C@@H](O)[C@H]1O`, in [1], the EC50 is less than 3 µM.
`CSc1ncnc2nn([C@@H]3O[C@H](COC(C)=O)[C@@H](OC(C)=O)[C@H]3OC(C)=O)nc12`: in data set [1], the EC50 came out at 7 µM.
Turning to `OC[C@H]1O[C@@H](n2nnc3c(S)ncnc32)[C@H](O)[C@@H]1O`, in data set [1], the EC50 was determined as 1 µM. Besides, the “Ratio ED50” value in the data set with HEp-2 [3] was found to be 90; in the data set on HEp-2 [2], 40.
As for `CSc1ncnc2c1nnn2[C@@H]1O[C@H](CO)[C@@H](O)[C@H]1O`, in [1], the EC50 worked out at 0.02 µM. Also, the “Ratio ED50” value with HEp-2 [3] worked out at 2000; in the data set with HEp-2 [2], 3000. Besides, the increase in life span (ILS) in the data set with L1210 [5] came to 23%.
With `Nc1ncnc2snnc12`, in the data set with HEp-2 [10], the “growth inhibition (GI)” value was “inactive”.
Take `COc1ncnc2c1nnn2[C@@H]1O[C@H](CO)[C@@H](O)[C@H]1O`: in data set [1], the EC50 turned out to be 0.3 µM. The “Ratio ED50” value in the data set on HEp-2 [3] and with HEp-2 [2] was 6 in each case. Also, the ILS in the data set on L1210 [5] is recorded as 29%.
Turning to `CSc1ncnc2c1nnn2[C@@H]1O[C@H](COC(C)=O)[C@@H](OC(C)=O)[C@H]1OC(C)=O`, the EC50 in [1] came out at 0.5 µM.
